In ChEMBL document CHEMBL1157466, “Antifouling activity of meroditerpenoids from the marine brown alga Halidrys siliquosa” (J Nat Prod, 2008):
Values after ≈ are worked out from the molar mass of the structure shown.

Tests used:
Cobetia marina = experiment: Antibacterial activity against Cobetia marina ATCC 25374 after 24 hrs by microtiter broth dilution method; format: functional
Summary of the method: (§1)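 Marine bacteria at 2×10^8 cells/mL incubated with compound (0.5, 1, 2.5, 5, 10, 25, 50, 100 µg/mL) in Mueller Hinton broth supplemented with NaCl (15 g/L), 25 °C, 24 h, 96-well format. Six replicates per treatment alongside a seawater control. MIC read against the seawater control by microtiter broth dilution.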

Marinobacterium stanieri = experiment: Antibacterial activity against Marinobacterium stanieri ATCC 27130 after 24 hrs by microtiter broth dilution method; format: functional; summary of the method: as §1
Aliivibrio fischeri = experiment: Antibacterial activity against Vibrio fischeri ATCC 7744 after 24 hrs by microtiter broth dilution method; format: functional; summary of the method: as §1
[1] = system: Pseudoalteromonas haloplanktis; experiment: Antibacterial activity against Pseudoalteromonas haloplanktis after 24 hrs by microtiter broth dilution method; format: functional; summary of the method: as §1
Amphibalanus amphitrite = experiment: Antifouling activity in Balanus amphitrite assessed as inhibition of cyprid larvae settlement after 24 hrs; format: functional, organism-based
Summary of the method: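 Cyprids obtained by filtration 4 days after larval release from field-collected adults. 10–15 cyprids per well in 2 mL seawater containing compound at 0.5–100 µg/mL (0.5, 1, 2.5, 5, 10, 25, 50, 100). Kept in darkness at 28 °C for 24 h, six replicates. Larvae scored as dead, settled or swimming under a dissecting microscope. EC50 calculated as 50% settlement inhibition relative to the seawater control.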

[2] = Toxicity against Balanus amphitrite stage 2 nauplii after 24 hrs; format: organism-based; details: amphibalanus amphitrite, in vivo
Summary of the method: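 Ten to fifteen stage-II barnacle nauplii per well in 2 mL solution; compounds at 0.5, 1, 2.5, 5, 10, 25, 50 and 100 µg/mL; six replicates per treatment and control. Swimming and dead nauplii counted after 24 h exposure; LC50 is the concentration giving 50% mortality relative to control, derived from the dose-response data.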

[3] = Cobetia marina, ATCC 25374, 24 h, read-out: MIC
[4] = Marinobacterium stanieri, ATCC 27130, 24 h, read-out: MIC
[5] = Aliivibrio fischeri, ATCC 7744, 24 h, read-out: MIC
[6] = Pseudoalteromonas haloplanktis, 24 h, read-out: MIC
[7] = Amphibalanus amphitrite, 24 h, read-out: EC50

With `COc1cc(C)c(O)c(C/C=C(\C)CC(=O)/C=C(/C)CCCC(C)C(=O)C(O)C=C(C)C)c1` (stereo not given) the MIC (Cobetia marina; [3]) was 0.5 µg/mL (≈ 1.09 µM), the MIC (Marinobacterium stanieri; [4]) was 1 µg/mL (≈ 2.19 µM) and the MIC (Aliivibrio fischeri; [5]) was 0.5 µg/mL (≈ 1.09 µM). For the same compound, the MIC [1, 6] was 1 µg/mL (≈ 2.19 µM), the EC50 (Amphibalanus amphitrite; [7]) was 1 µg/mL (≈ 2.19 µM) and the LC50 at 24 h [2] was 5 µg/mL (≈ 10.9 µM).

`COc1cc(C)c2c(c1)C=CC(C)(CC(=O)/C=C(\C)CCCC(C)[C@@H](O)C(=O)C=C(C)C)O2` (stereo not given in full) gave an MIC (Cobetia marina; [3]) greater than 100 µg/mL, an MIC (Marinobacterium stanieri; [4]) greater than 100 µg/mL and an MIC (Aliivibrio fischeri; [5]) greater than 100 µg/mL. It also gave an MIC [1, 6] greater than 100 µg/mL, an EC50 (Amphibalanus amphitrite; [7]) greater than 100 µg/mL and an LC50 at 24 h [2] greater than 100 µg/mL.

With `COc1cc(C)c(O)c(C/C=C(\C)CC(=O)/C=C(/C)CCCC(C)C(O)C(=O)C=C(C)C)c1` (stereo not given) the MIC (Cobetia marina; [3]) was greater than 100 µg/mL, the MIC (Marinobacterium stanieri; [4]) was greater than 100 µg/mL and the MIC (Aliivibrio fischeri; [5]) was greater than 100 µg/mL. It also gave an MIC [1, 6] greater than 100 µg/mL, an EC50 (Amphibalanus amphitrite; [7]) greater than 100 µg/mL and an LC50 at 24 h [2] greater than 100 µg/mL.

For `COc1cc(C)c(O)c(C/C=C(\C)CC(O)/C=C(\C)CCCC(C)C(=O)C(O)C=C(C)C)c1` (stereo not given), the MIC (Cobetia marina; [3]) was 1 µg/mL (≈ 2.18 µM), the MIC (Marinobacterium stanieri; [4]) was 1 µg/mL (≈ 2.18 µM) and the MIC (Aliivibrio fischeri; [5]) was 0.5 µg/mL (≈ 1.09 µM). For the same compound, the MIC [1, 6] was 1 µg/mL (≈ 2.18 µM), the EC50 (Amphibalanus amphitrite; [7]) was 5 µg/mL (≈ 10.9 µM) and the LC50 at 24 h [2] was 10 µg/mL (≈ 21.8 µM).

In the case of `COc1cc(C)c(O)c(C/C=C(\C)CC(=O)/C=C(\C)CCCC(C)C(=O)C(O)C=C(C)C)c1` (stereo in doubt; 3), the MIC (Cobetia marina) is reported as 5 µg/mL (≈ 10.9 µM), the MIC (Marinobacterium stanieri) is reported as 5 µg/mL (≈ 10.9 µM) and the MIC (Aliivibrio fischeri) is reported as 5 µg/mL (≈ 10.9 µM). The MIC [1] was 10 µg/mL (≈ 21.9 µM) and the LC50 at 24 h [2] was greater than 100 µg/mL.

`COc1cc(C)c(O)c(C/C=C(\C)CC(=O)/C=C(\C)CCCC(C)C(=O)C(O)C=C(C)C)c1` (stereo in doubt; 4) gave an MIC (Cobetia marina) greater than 100 µg/mL, an MIC (Marinobacterium stanieri) greater than 100 µg/mL and an MIC (Aliivibrio fischeri) greater than 100 µg/mL. The MIC [1] was greater than 100 µg/mL and the EC50 (Amphibalanus amphitrite; [7]) was greater than 100 µg/mL.

In the case of `COc1cc(C)c(O)c(C/C=C(\C)CC(=O)/C=C(\C)CCCC(C)C(O)C(=O)C=C(C)C)c1` (stereo in doubt; 8), the MIC (Cobetia marina) is reported as 10 µg/mL (≈ 21.9 µM), the MIC (Marinobacterium stanieri) is reported as 10 µg/mL (≈ 21.9 µM) and the MIC (Aliivibrio fischeri) is reported as 25 µg/mL (≈ 54.7 µM). For the same compound, the MIC [1] was 10 µg/mL (≈ 21.9 µM), the EC50 (Amphibalanus amphitrite) was greater than 100 µg/mL and the LC50 at 24 h [2] was greater than 100 µg/mL.

In the case of `COc1cc(C)c(O)c(C/C=C(\C)CC(=O)/C=C(\C)CCCC(C)C(O)C(=O)C=C(C)C)c1` (stereo in doubt; 9), the MIC (Cobetia marina) is reported as 2.5 µg/mL (≈ 5.47 µM), the MIC (Marinobacterium stanieri) is reported as 1 µg/mL (≈ 2.19 µM) and the MIC (Aliivibrio fischeri) is reported as 2.5 µg/mL (≈ 5.47 µM). For the same compound, the MIC [1] was 1 µg/mL (≈ 2.19 µM) and the EC50 (Amphibalanus amphitrite) was 4 µg/mL (≈ 8.76 µM).
